Data reported in ChEMBL document CHEMBL3400028, “Evaluation of Aconitum diterpenoid alkaloids as antiproliferative agents” (2015).

Columns and labels:
Format in all cases: functional
A549 = experiment: Antiproliferative activity against human A549 cells by sulforhodamine B assay
Summary of the method: (§1)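 Cells in RPMI 1640 (25 mM HEPES, 2 mM L-glutamine, 10% heat-inactivated FBS, antibiotics) at 37 °C, 5% CO2. Seeded at 3–5 × 10³/well with graded concentrations, paclitaxel as assay control, for 72 h. TCA-fixed, stained with 0.04% SRB, dye dissolved in 10 mM Tris, A515 read. GI50 is the concentration halving absorbance versus untreated cells; three or more experiments.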

[1] = Selectivity ratio of GI50 for human KB cells to GI50 for multidrug-resistant P-gp expressing human KBVIN cells
Summary of the method: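 Ratio of GI50 in parental KB to GI50 in P-gp-overexpressing KB-VIN. […] KB-VIN cells were grown 7–10 days without vincristine before the assay.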

DU-145 = experiment: Antiproliferative activity against human DU145 cells by sulforhodamine B assay; summary of the method: as §1
KB = experiment: Antiproliferative activity against human KB cells by sulforhodamine B assay; summary of the method: as §1
[2] = Antiproliferative activity against multidrug-resistant P-gp expressing human KBVIN cells by sulforhodamine B assay
Summary of the method: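 Vincristine-resistant KB subline kept in 100 nM vincristine, then grown 7–10 days without it before testing. RPMI 1640 with 10% FBS, 37 °C, 5% CO2. 3–5 × 10³ cells/well exposed 72 h to a concentration series, paclitaxel as assay control. SRB staining after TCA fixation, A515 read. GI50 is the 50% absorbance reduction versus untreated cells; three or more experiments.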

| Compound | GI50 (A549) [µM] | RatioGI50 [1] | GI50 (DU-145) [µM] | GI50 (KB) [µM] | GI50 [2] [µM] |
| --- | --- | --- | --- | --- | --- |
| C=C1[C@H]2C[C@@H]3C4N5C[C@]6(C)CCC[C@@]47[C@@H]6[C@@H]5C[C@]3([C@@H]1O)[C@H]7[C@H]2OC(=O)c1ccccc1C(F)(F)F | > 20 | >20 | > 20 | > 20 | > 20 |
| C=C1[C@H]2C[C@@H]3C4N5C[C@]6(C)CCC[C@@]47[C@@H]6[C@@]5(OC(=O)c4ccc(OC)c(OC)c4)C[C@]3([C@@H]1OC(=O)c1ccc(OC)c(OC)c1)[C@H]7[C@H]2O | 10 | 10 | 10 | 10 | 10 |
| CCN1C[C@]2(COC)[C@H](O)C[C@H](OC)[C@@]34[C@@H]5C[C@@]6(O)[C@H](OC(=O)c7ccccc7)[C@@H]5[C@@](OC(C)=O)([C@@H]([C@H](OC)[C@H]23)[C@@H]14)[C@@H](O)[C@@H]6OC [ACONITINE] | > 20 | >20 | > 20 | > 20 | > 20 |
| CCN1C[C@]2(COC)[C@H](O)C[C@H](OC(C)=O)[C@]34C1[C@@](O)([C@@H](OC)[C@H]23)[C@@]1(O)C[C@H](OC)[C@H]2C[C@@H]4[C@@H]1[C@H]2O | > 20 | >20 | > 20 | > 20 | > 20 |
| CCN1C[C@]2(C)CC[C@H](O)[C@@]34C5C[C@@H]6[C@@H](OC)C[C@@](O)(C5[C@H]6O)[C@@H](CC23)C14 (stereo not given in full) [KARACOLINE] | > 20 | >20 | > 20 | > 20 | > 20 |
| COC[C@]12CN(C)C3C4[C@H](OC)[C@H]1[C@@]3([C@@H](OC)C[C@H]2O)[C@@H]1C[C@@]2(O)[C@H](OC(=O)c3ccccc3)[C@@H]1[C@]4(OC)[C@@H](O)[C@@H]2OC [HOKBUSINE A] | > 20 | >20 | > 20 | > 20 | > 20 |
| C=C1[C@H]2C[C@@]3([C@@H]1OC(C)=O)[C@@H](C[C@@H]2O)[C@@]12C4[C@@H]3C[C@@H]1[C@@](C)(CC[C@@H]2O)CN4CC | > 20 | >20 | > 20 | > 20 | > 20 |
| C=C1[C@H]2C[C@H]3C4N5C[C@]6(C)CCC[C@]47[C@H]([C@H]2O)C3(C[C@]5(OC(=O)/C=C/c2ccccc2)[C@H]67)[C@@H]1O | > 20 | >20 | > 20 | > 20 | > 20 |
| CC1[C@H]2C[C@@H]3C4N5C[C@]6(C)CCC[C@@]47[C@@H]6[C@@]5(O)C[C@]3([C@@H]1O)[C@H]7[C@H]2O (stereo not given in full) | > 20 | >20 | > 20 | > 20 | > 20 |
| CCN1C[C@@]2(COC)[C@H]3[C@@H](OC)[C@H]4C1[C@]3([C@@H](OC)C[C@H]2OC(C)=O)[C@@H]1C[C@@]2(O)[C@H](OC(=O)c3ccc(OC)cc3)[C@@H]1[C@]4(OC(C)=O)[C@@H](OC(C)=O)[C@@H]2OC | > 20 | >20 | > 20 | > 20 | > 20 |
| CCN1C(=O)[C@]2(COC(=O)c3ccccc3N)CC[C@H](OC)[C@]34C1[C@@](O)([C@@H](OC)[C@H]23)[C@@]1(O)C[C@H](OC)[C@H]2C[C@@H]4[C@@H]1[C@H]2OC | > 20 | >20 | > 20 | > 20 | > 20 |
| C=C1[C@H]2C[C@@]3([C@@H]1OC(C)=O)[C@@H](C[C@@H]2OC(C)=O)[C@@]12C4[C@@H]3C[C@@H]1[C@@](C)(CC[C@@H]2O)CN4CC | > 20 | >20 | > 20 | > 20 | > 20 |
| C=C1[C@H]2C[C@H]3C4N5C[C@]6(C)CCC[C@]47[C@H]([C@H]2OC(=O)c2ccc(OC)c(OC)c2)C3(C[C@]5(O)[C@H]67)[C@@H]1O | 10 | 10 | 10 | 10 | 10 |
| C=C1[C@H]2C[C@@]3(C4C[C@@H]5C6(C)CCC7O[C@H]6N(CC)C4C75[C@@H]3C[C@@H]2O)[C@@H]1O | > 20 | >20 | > 20 | > 20 | > 20 |
| C=C1[C@H]2C[C@@H]3C4N5C[C@]6(C)CCC[C@@]47[C@@H]6[C@@H]5C[C@]3([C@@H]1O)[C@H]7[C@H]2OC(=O)c1ccc([N+](=O)[O-])cc1 | 10 | 10 | 10 | 10 | 10 |
